# Apaf-1 act = activators of human Apaf-1 apoptosome, primary screen, biochemical, DEVD-Rh110 fluorescence, uHTS | Apaf-1 apoptosome caspase-3 activation; hits give low values | Apoptotic protease-activating factor 1 (Homo sapiens), O14727 | activity change, negative = activation, % at 20 µM | 0.31% of 330,000 active;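 active = activity change at or below -40% at 20 µM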
#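 Material: biochemical Apaf-1 apoptosome reconstitution; Medium: 20 mM HEPES buffer, pH 7.5, containing CHAPS and BSA; Reagent: dATP, cytochrome c, and (Z-DEVD)2-Rh110 caspase-3 substrate; Times: 30 min preincubation, 50 min reaction, room temperature; Signal: Rh110 fluorescence, excitation 480 nm, emission 540 nm; Measure: Caspase-3 activity via Apaf-1.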
# Rh110 act interf = Rh110 fluorescence interference by putative Apaf-1 activators, confirmation, artefact control for Apaf-1 activator project, biochemical, 20 µM. shares compounds with Apaf-1 act. quenched caspase reaction, Ex480/Em540. fluorescence interference (activity change), % at 20 µM, hits read low. 980 tested, under 10 active;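 active = mean activity change at or below -40% when tested at 20 µM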
# Apaf-1 act conf2 = Apaf-1 activators, single-dose retest, confirmation, biochemical, fluorescence, DEVD-Rh110, 20 µM; shares compounds with Apaf-1 act; reconstituted apoptosome caspase-3 activity; hits give low values; activity change, negative = activation, % at 20 µM; 5% of 980 active; AID 504617, 2011;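 active = mean activity change at or below -40%, meaning activation of 40% or more, at 20 µM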
# Apaf1 act interf = fluorescence interference of Apaf-1 activator hits, dose response, artefact control for Apaf-1 activator project. 55 tested, under 10 active. shares compounds with Apaf-1 act. AID 588592, 2011. EC50, µM. fluorescence interference counterscreen, Apaf-1 activator assay; call rule not given here
# Hits are given with their value; n = inactive; x = no result given. These entries were drawn from the full list.
SMILES,Apaf-1 act,Rh110 act interf,Apaf-1 act conf2,others
Cc1ccc2[nH]c(=O)c(C(c3nnnn3CC3CCCO3)N3CCc4ccccc4C3)cc2c1 (stereo unspecified),n,x,x,
O=C(CCc1ccccc1)NNc1cc(N2CCCCC2)nc(N2CCCCC2)n1,n,x,x,
O=C(COC(=O)c1ccccc1Sc1ccc(C(F)(F)F)cc1[N+](=O)[O-])NC(=O)NC1CCCC1,n,x,x,
COc1cccc(NC(=S)NC(=O)c2cncc(Br)c2)c1,-318,n,n,
Cc1ccc(CN2C(=O)CCC2C(=O)NCC2CCCO2)cc1 (stereo unspecified),-88.4,n,n,
COc1ccc(NC(=S)N2CCC(C(=O)c3ccc(C)cc3)CC2)cc1,-103,n,n,
CC(C)N(C(=O)Nc1ccc2nsnc2c1)C(C)C,n,x,x,
CCOc1ccc(NS(=O)(=O)c2ccc(C(=O)N(CC)CC(=O)NCc3cccs3)cc2)cc1,n,x,x,
COc1cccc(/C=C2\SC(=S)N(CCCC(=O)N3CCCCC3)C2=O)c1,-136.7,n,n,
COc1ccc(NC(=O)Nc2ccc(O)c3ccccc23)cc1,n,x,x,
O=C1C(NS(=O)(=O)c2cccs2)=C(N2CCN(c3ccccc3)CC2)C(=O)c2ccccc21,n,x,x,
Cc1ccccc1Nc1cc2ccccc2c(=O)[nH]1,n,x,x,
Nc1cc(N)c(OCC(F)(F)F)cc1OCC(F)(F)F,n,x,x,
CN(CC(=O)Nc1ccc(Cl)cc1)C(=O)c1sccc1-c1ccccc1,n,x,x,
CN(C)c1cccc2c1c(NS(=O)(=O)c1cn(C)cn1)nn2C,n,x,x,
CN1CCc2nc(SCC(=O)Nc3cccc(F)c3)c(C#N)c(-c3cccs3)c2C1,n,x,x,
Cc1cc(O)c2c(c1O)C(=O)[C@]13C(=C2O)C(=O)[C@@H]2[C@@H](O)[C@H]1[C@@H]1[C@H](O)[C@H]3C(=O)C3=C(O)c4c(O)cc(C)c(O)c4C(=O)[C@]312,n,x,x,
C#CCOCCOCCOCCNc1nc(N2CCN(C(=O)[C@H](CCCCN)n3cc([C@@H](N)[C@H](C)CC)nn3)CC2)nc(N2CCN(C(=O)[C@H](CCC(=O)O)n3cc([C@@H](N)CCCCN)nn3)CC2)n1,n,x,x,
COc1ccc(C[C@H]2CN3C(=NC[C@@H]3Cc3ccccc3)N2CCNC(=O)CCC2CCCCC2)cc1,n,x,x,
CC1=NN(Cc2ccccc2)C(=O)C1,n,x,x,
OC1C(O)C(O)C(O)C(O)C1O (stereo unspecified),n,x,x,
Cc1cccc(NC2=C(NCCO)C(=O)c3ccccc3C2=O)c1,n,x,x,
Cc1cc2occ(CC(=O)NC3CCCc4ccccc43)c2cc1C (stereo unspecified),-164,n,n,
O=C(COC(=O)/C=C/c1ccc(OC(F)F)cc1)NC1CCCCCC1,-64,n,n,
Clc1ccc(CSc2nnc3ccccn23)c(Cl)c1,-40,n,n,
SMILES,Apaf-1 act,Rh110 act interf,Apaf-1 act conf2,others
S=C(Nc1ccc2nsnc2c1)N1CCCCCC1,n,x,x,
COc1ccc(N)cc1-n1c(C)ccc1C,n,x,x,
COCCN(Cc1ccccc1)C(=O)C1CCN(S(=O)(=O)c2ccc3c(c2)OCCO3)CC1,n,x,x,
CCCCn1nnc(NC(=O)Cc2ccc(Cl)cc2)n1,-95.0,n,n,
CCOc1ccc(NC(=S)Nc2cccc3cnccc23)cc1,n,x,x,
C#CCOCCOCCOCCNc1nc(N2CCN(C(=O)CCCCCCCCCCNC(=O)[C@H]([C@@H](C)CC)n3cc(CCCCN=C(N)N)nn3)CC2)nc(N2CCN(C(=O)CCCCCCCCCCNC(=O)[C@H](CCCCN)n3cc(C[C@@H](C)CC)nn3)CC2)n1,n,x,x,
O=C(NCCO)c1ccc2nc(-c3ccco3)c(-c3ccco3)nc2c1,n,x,x,
O=C(CN(Cc1cccs1)C(=O)CNS(=O)(=O)c1ccc(Cl)cc1)NCC1CCCO1 (stereo unspecified),-292,n,n,
CCCNC(=O)OC[C@H]1O[C@H](CCO/N=C(\C)CCN2CCc3nc(-c4ccccc4)c(-c4ccccc4)cc3C2)C=C[C@@H]1Oc1ccc(OC)cc1,n,x,x,
CCOc1ccc(CCNC(=O)c2ccc3c(=O)[nH]c4c(C(=O)NC(C)C)sc(=S)n4c3c2)cc1,-515.0,n,n,
CN(C)S(=O)(=O)Oc1cccc(C(=O)Nc2ccc(Cl)c(Cl)c2)c1,-40,n,n,
CCC(C)(C)c1ccc(OCCCC[n+]2ccccc2)c(C(C)(C)CC)c1,n,x,x,
COc1ccc(NC(=O)CC2Nc3cccc4cccc(c34)NC2=O)cc1 (stereo unspecified),n,x,x,
CC(C)(C)c1cc(CCC(=O)Nc2ccncc2)cc(C(C)(C)C)c1O,-450,n,n,
Cc1ccc2c(c1)C(=O)C(=O)N2Cc1ccc(Cl)cc1,n,x,x,
O=C(O)c1ccc(N2C(=O)/C(=C/c3ccc(-c4ccc([N+](=O)[O-])cc4)o3)C=C2c2ccccc2)cc1,n,x,x,
Cn1c(-c2sccc2OCc2ccccc2)n[nH]c1=S,-289,x,x,
CC(=O)N(C)C1=C(N2CCOCC2)C(=O)c2ccccc2C1=O,n,x,x,
Cc1cc(-c2ccccc2C(=O)NC2CCCCC2)on1,-149,n,n,
COC(=O)c1ccccc1NC1=C/C(=N\S(=O)(=O)c2cccs2)c2ccccc2C1=O,n,x,x,
O=C1CC(N2CCN(C3CCc4ccccc4C3)CC2)C(=O)N1c1ccccc1 (stereo unspecified),-43,n,n,
CN1CCN(c2ccc(NC(=O)c3ccc(-c4ccc(Br)cc4)o3)cc2)CC1,n,x,x,
CN(c1ccccc1)c1cc(Br)nc(Br)c1,-46.6,n,n,
O=C1CCNc2cc3ccccc3cc21,n,x,x,
CCCN(CC(=O)Nc1ccccc1OC)C(=O)CSc1ccc(Br)cc1C,n,x,x,
SMILES,Apaf-1 act,Rh110 act interf,Apaf-1 act conf2,others
O=c1cc(-c2cc3ccccc3o2)c2cc(O)ccc2o1,-234,n,n,
CCN(CC(=O)Nc1ccccc1OC)C(=O)CN1C(=O)NC(C)(c2ccccc2)C1=O (stereo unspecified),n,x,x,
CC(=O)c1ccc(OCC(=O)NCC(c2ccco2)N2CCCCC2)cc1 (stereo unspecified),-43.9,n,n,
COCCNC(=O)c1c(N)n(CCC2=CCCCC2)c2nc3ccccc3nc12,n,x,x,
COc1ccccc1N1CCN(C(=O)c2ccc3c(Cl)c4c(nc3c2)CCCC4)CC1,n,x,x,
CCOc1ccccc1NC(=O)c1cc(-c2ccccn2)nc2ccccc12,n,x,x,
CC(Cc1cccc(C(F)(F)F)c1)NCCOC(=O)c1ccccc1 (stereo unspecified),n,x,x,
CN1CCN(CCCNC(=O)c2cc3c(-c4ccc(Cl)cc4)nn(C)c3s2)CC1,n,x,x,
Clc1ccc(C2=Nn3c(nnc3-c3n[nH]c4c3CCC4)SC2)cc1Cl,n,x,x,
CC(=O)[C@H]1[C@H](c2cccc(Cl)c2)C(C#N)(C#N)[C@@H]2c3ccccc3C=CN21,n,x,x,
CCOC(=O)N1CCC(N2Cc3cccc(C(=O)Nc4ccccc4OC)c3C2=O)CC1,-44,n,n,

# Screening results (PubChem BioAssay)
